Drawing on ChEMBL document CHEMBL1140200, “Synthesis and pharmacological evaluation of a second generation of pyridothiadiazine 1,1-dioxides acting as AMPA potentiators” (Bioorg Med Chem, 2008), this text covers Activity, EC and logP for 19 compounds.

Series [1] deals with Oocyte. The series can be described thus: Potentiation of Wistar rat AMPA receptor expressed in Xenopus laevis oocytes assessed as increase in amplitude of (S)-[…] current by two electrode voltage-clamp method relative to AMPA. More on the design: concentration or dose not given beside the values. The series is classed as cell-based. The method in brief: (§1)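 Xenopus oocytes were injected with rat cortex poly(A+) mRNA (1 mg/mL) and kept 3–4 days at 18 °C in Barth's solution before voltage-clamp recording. (S)-AMPA alone was applied until two similar inward currents were obtained; their mean was set as 100%. Drug was bath-applied at successive increasing concentrations every 5 min 45 s, on 2–3 oocytes. EC2X and EC5X were interpolated as twofold and fivefold current increases; EC50 was taken at half-maximal potentiation.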
A general note: In two-electrode clamp one electrode senses voltage and the other passes current.

In series [2] the test system is Oocyte. The series is described as follows: Potentiation of Wistar rat AMPA receptor expressed in Xenopus laevis oocytes assessed as 2-fold increase in amplitude of (S)-AMPA-induced current by two electrode voltage-clamp method. The series is classed as cell-based. The gist of the method:
as §1

Series [3] deals with Oocyte. The series can be described thus: Potentiation of Wistar rat AMPA receptor expressed in Xenopus laevis oocytes assessed as 5-fold increase in amplitude of (S)-AMPA-induced current by two electrode voltage-clamp method. The series is classed as cell-based. The gist of the method:
as §1

The nature of series [4]: Lipophilicity, log P by shake flask method. The series is classed as physicochemical. The following applies: octanol/water. The gist of the method:
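Partition coefficient was measured between 1-octanol and phosphate buffer, pH 7.40, by shake-flask, using 1×10^-4 M stock drug solutions in octanol or buffer. Drug concentration after partition was measured by UV spectrophotometry at maximum absorbance.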

Series [5] deals with Rattus norvegicus. The series can be described thus: Toxicity in Wistar rat at 100 mg/kp, po. The series is classed as organism-based. The following applies: in vivo.
Series [6] concerns Rattus norvegicus. The series can be described thus: Cognitive enhancing effect in Wistar rat at 3 mg/kp, ip after 1 hr by one-trial object recognition test. In kind it is functional, organism-based. The method in brief:
(§2)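 Adult rats had three 3-min sessions 24 h apart. Two similar objects were presented in session 2. In the last session one object was replaced by a new one. Compound or vehicle was given i.p. 1 h before each session at 0.3, 1, 3 or 10 mg/kg. The read-out was the discrimination index (new − familiar exploration / total exploration) in the last session.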

The subject of series [7] is Rattus norvegicus. The series is described as follows: Cognitive enhancing effect in Wistar rat assessed as improvement in juvenile recognition behavior at 0.3 mg/kp, ip. The series is classed as functional, organism-based. The gist of the method: (§3)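 Adult rats were housed individually for 2 days before testing. After 5-min habituation in the home cage, a 21-day juvenile was introduced for a 5-min session and investigation time T1 was recorded on video. Dosing was i.p. 1 min after that session. The same juvenile was reintroduced 120 min later for 5 min (T2). T2–T1 was analysed by one-way ANOVA; n = 8.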

The species named for series [8] is Rattus norvegicus. The series can be described thus: Cognitive enhancing effect in Wistar rat after 1 hr by one-trial object recognition test. The series is classed as functional, organism-based. The gist of the method: as §2
The subject of series [9] is Rattus norvegicus. The series can be described thus: Cognitive enhancing effect in Wistar rat assessed as improvement in juvenile recognition behavior at 3 mg/kp, ip. The series is classed as functional, organism-based. The method in brief: as §3
Series [10] concerns Rattus norvegicus. The series can be described thus: Cognitive enhancing effect in Wistar rat assessed as improvement in juvenile recognition behavior at 1 mg/kp, ip. In kind it is functional, organism-based. The method in brief: as §3
Series [11] deals with Rattus norvegicus. The series can be described thus: Cognitive enhancing effect in Wistar rat assessed as improvement in juvenile recognition behavior at 100 mg/kp, po. The series is classed as functional, organism-based.
Series [12] has as its system Rattus norvegicus. The series can be described thus: Cognitive enhancing effect in Wistar rat at 100 mg/kp, po after 1 hr by one-trial object recognition test. The series is classed as functional, organism-based.
In series [13] the test system is Rattus norvegicus. The series is described as follows: Cognitive enhancing effect in Wistar rat at 10 mg/kp, ip after 1 hr by one-trial object recognition test. The series is classed as functional, organism-based. The method in brief: as §2

Activity calls are given as the source filed them. The calls are words filed in the database; no cut-off is given here.

In the case of `CCN1CNS(=O)(=O)c2cc(Br)ccc21`, the Activity in the series on Oocyte [1] was more than 1100%. Moreover, the EC was determined as 29 µM with Oocyte [2] and 78 µM in the series with Oocyte [3].
As a reminder, the logP is the decadic logarithm of the partition coefficient of the neutral form, usually between octanol and water. Consider `CCN1CNS(=O)(=O)c2ncc(C)cc21`, for which the results for the EC with Oocyte [2] and in the series with Oocyte [3] were 116 µM and more than 300 µM, respectively. This compound also had a logP in series [4] of 0.41.
On to `Cc1cnc2c(c1)N(C)CNS2(=O)=O`, for which the figures for the EC in the series on Oocyte [2] and with Oocyte [3] were 146 µM and more than 300 µM, respectively.
On the same counts, the results for `CN1CNS(=O)(=O)c2cccnc21` are 200 µM and 500 µM.
Consider `CC1Nc2ccc(Cl)cc2S(=O)(=O)N1` (stereo not drawn), for which the Activity in the series on Oocyte [1] is more than 700%. The EC with Oocyte [2] is 134 µM; in the series on Oocyte [3] it was 509 µM.
For `NS(=O)(=O)c1cc2c(cc1Cl)NC(C1CC3C=CC1C3)NS2(=O)=O` (stereo not drawn), in that order: 844%, 1.6 µM and 9.8 µM.
For `CCN1CN(C)S(=O)(=O)c2cc(Cl)cnc21`, the EC in the series on Oocyte [2] stood at 110 µM; in the series on Oocyte [3] it was 335 µM.
On the same counts, the results for `CN1CNS(=O)(=O)c2ncccc21` are 21 µM and 51 µM.
In the case of `CCN1CNS(=O)(=O)c2cc(Br)cnc21`, the results for the EC in the series with Oocyte [2] and in the series with Oocyte [3] were 160 µM and more than 300 µM, respectively.
On the same counts, the results for `CCN1CNS(=O)(=O)c2cc(C)cnc21` are more than 1000 µM and more than 1000 µM.
On the same counts, the results for `CCN1CN(C)S(=O)(=O)c2ncc(C)cc21` are 86 µM and more than 300 µM.
As to `CCN1CNS(=O)(=O)c2cc(C)ccc21`, the Activity with Oocyte [1] was more than 1300%. Besides, the EC came out at 25 µM in the series with Oocyte [2] and 95 µM in the series on Oocyte [3].
`CN1CNS(=O)(=O)c2cc(F)cnc21`: the EC in the series with Oocyte [2] was more than 100 µM.
Turning to `CCN1CN(C)S(=O)(=O)c2ncccc21`, the EC with Oocyte [2] worked out at 38 µM; with Oocyte [3] it was 96 µM.
Consider `CCN1CNS(=O)(=O)c2cc(F)cnc21`, for which the Activity in the series with Oocyte [1] is more than 422%. Also, the values for the EC in the series on Oocyte [2] and in the series with Oocyte [3] were 123 µM and 300 µM, respectively.
As to `CCN1CNS(=O)(=O)c2cc(Cl)cnc21`, the results for the Activity with Oocyte [1], with Rattus norvegicus [5] and in the series filed under Rattus norvegicus [8] were 1090%, “Non-toxic” and “Dose-dependent effect”, respectively. For the same compound, the outcome in the series on Rattus norvegicus [6], in the series with Rattus norvegicus [7], in the series on Rattus norvegicus [9], with Rattus norvegicus [10] and in the series on Rattus norvegicus [13] was Active. Also, the results for the EC in the series on Oocyte [2] and in the series on Oocyte [3] were 20 µM and 44 µM, respectively. For the same compound, the result in the series on Rattus norvegicus [11] and in the series on Rattus norvegicus [12] was inactive.
Regarding `CN1CNS(=O)(=O)c2cc(Cl)cnc21`, the EC with Oocyte [2] amounted to 21 µM; in the series with Oocyte [3], 81 µM.
As for `O=S1(=O)N[C@H]2CCCN2c2ccccc21`, in the series with Oocyte [1], the Activity is 1260%. The results for the EC with Oocyte [2] and in the series on Oocyte [3] were 24.6 µM and 78.2 µM, respectively.
With `CCN1CNS(=O)(=O)c2ncccc21`, the logP in series [4] was determined as 0.12.
